Measurements: ChEMBL document CHEMBL1128175, “Pyrrolo[2,1-c][1,4]benzothiazines: synthesis, structure-activity relationships, molecular modeling studies, and cardiovascular activity” (J Med Chem, 1995)

How the values were obtained:
[1] = molecular target: T1, Voltage-gated L-type calcium channel (Rattus norvegicus, UniProt P22002+Q02485+P27732); assay: Calcium antagonistic activity by measuring [3H]nitrendipine displacement at calcium channel in rat cortex homogenate; type: functional, tissue-based
Outline: (§1)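 Cerebral cortex from male Sprague-Dawley rats, homogenized in 50 mM Na-Hepes pH 7.4 and washed five times by centrifugation at 48000g. Bound ligand collected by rapid filtration and counted. IC50 by log-probit analysis, converted to Ki by the Prusoff method. At least three experiments in triplicate.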

[2] = molecular target: T1, Voltage-gated L-type calcium channel; assay: Inhibition of [3H]nitrendipine binding at L-type [Ca2+] channel in rat cortex homogenate by 50%.; outline: as §1
[3] = molecular target: T2, Voltage-dependent L-type calcium channel subunit alpha-1C (Rattus norvegicus, UniProt P22002); assay: Calcium antagonistic activity by measuring [3H]nitrendipine displacement from rat heart L-type [Ca2+] channel; type: functional
Outline: (§2)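 Rat hearts perfused through the aorta with ice-cold saline, homogenized in 50 mM Na-Hepes pH 7.4, filtered through cheesecloth and washed five times at 48000g. Incubated 90 min at 0 °C in the dark with [3H]nitrendipine. Six displacer concentrations used, separated by filtration. IC50 by log-probit analysis, converted to Ki by Cheng-Prusoff. At least three experiments in triplicate.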

[4] = species: Cavia porcellus; assay: The compound was tested for the negative chronotropic activity on isolated guinea pig spontaneously beating right atrium at 10e-4 M.; type: functional, Cardiac atrium
Outline: (§3)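 Spontaneously beating right atria from guinea pigs (300-400 g) in oxygenated Tyrode (95% O2-5% CO2), 35 °C, pH 7.4, recorded isometrically. Compounds from DMSO diluted in PSS (DMSO ≤0.3%), added cumulatively at 0.1-100 µM once steady state was reached.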

[5] = species: Cavia porcellus; assay: Inotropic negative potency on stimulated guinea pig left atrium; type: functional; conditions: Cardiac atrium, read-out: ED50 (the source's name)
Outline: (§4)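 Guinea pig left atria driven at 1 Hz with 0.6-0.8 ms pulses at […], in oxygenated Tyrode at 35 °C, pH 7.4. Isometric force recorded. Cumulative compound additions of 0.1-100 µM from DMSO stock (bath DMSO ≤0.3%), each after steady state. Potency from log concentration-response curves by probit analysis, n = 6-8.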

[6] = species: Cavia porcellus; assay: The compound was tested for the negative inotropic activity on isolated guinea pig left atrium at 5*10e-5 M; type: functional, Cardiac atrium; outline: as §4
[7] = species: Cavia porcellus; assay: Tested for the calcium antagonistic activity on K+-depolarized guinea pig aortic strips at 5*10e-5 M.; type: functional, Aorta
Outline: (§5)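 Guinea pig aortic strips held at 1 g resting force and equilibrated 1 h in PSS. Contracted with 80 mM KCl (K+ replacing Na+). At plateau (about 30 min), compounds in DMSO were added cumulatively at 0.1-500 µM. Relaxation of isometric force measured.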

[8] = species: Cavia porcellus; assay: Inotropic negative potency on spontaneously beating right atrium of guinea pig; type: functional, Cardiac atrium; outline: as §3
[9] = species: Cavia porcellus; assay: Tested for the negative inotropic activity on isolated guinea pig left atrium at 10e-4 M; type: functional, Cardiac atrium; outline: as §4
[10] = molecular target: T1, Voltage-gated L-type calcium channel; assay: Calcium antagonistic activity by measuring [3H]nitrendipine displacement at L-type [Ca2+] channel in rat cortex homogenate; type: functional, tissue-based; outline: as §1
[11] = species: Cavia porcellus; assay: Tested for the calcium antagonistic activity on K+-depolarized guinea pig aortic strips at 10e-4 M.; type: functional; conditions: Aorta; outline: as §5
[12] = species: Cavia porcellus; assay: Tested for the negative chronotropic activity on isolated guinea pig spontaneously beating right atrium at 5*10e-5 M.; type: functional, Cardiac atrium; outline: as §3
[13] = molecular target: T2, Voltage-dependent L-type calcium channel subunit alpha-1C; assay: The compound was tested for calcium antagonistic activity by measuring [3H]nitrendipine displacement from rat heart L-type calcium channels; Not active; type: functional; outline: as §2
[14] = species: Cavia porcellus; assay: The compound was tested for the negative chronotropic activity on isolated guinea pig spontaneously beating right atrium at 10e-5 M.; type: functional, Cardiac atrium; outline: as §3
[15] = species: Cavia porcellus; assay: The compound was tested for the calcium antagonistic activity on K+-depolarized guinea pig aortic strips; type: functional; conditions: Aorta; outline: as §5
[16] = species: Cavia porcellus; assay: Tested for the negative inotropic activity on isolated guinea pig left atrium at 10e-5 M; type: functional, Cardiac atrium; outline: as §4
[17] = species: Cavia porcellus; assay: Inotropic negative potency on stimulated guinea pig left atrium.; type: functional; conditions: Cardiac atrium, read-out: ED50 (the source's name); outline: as §4
[18] = species: Cavia porcellus; assay: Inotropic negative potency on stimulated guinea pig left atrium.(value in parentheses indicate 95% confidence limit*10e-6).; type: functional; conditions: Cardiac atrium, read-out: ED50 (the source's name); outline: as §4
[19] = species: Cavia porcellus; assay: The compound was tested for the negative inotropic activity on isolated guinea pig left atrium at 5*10e-6 M; type: functional, Cardiac atrium; outline: as §4
[20] = species: Cavia porcellus; assay: Inotropic negative potency on spontaneously beating right atrium of guinea pig, activity is expressed as […] values; type: functional, Cardiac atrium; outline: as §3
[21] = species: Cavia porcellus; assay: The compound was tested for the calcium antagonistic activity on K+-depolarized guinea pig aortic strips at 10e-4 M.; type: functional; conditions: Aorta; outline: as §5
[22] = species: Cavia porcellus; assay: Inotropic negative potency on spontaneously beating right atrium of guinea pig.(value in parentheses indicate 95% confidence limit*10e-6).; type: functional, Cardiac atrium; outline: as §3

T2 sequence (P22002 whole entry, the tested form may be a part): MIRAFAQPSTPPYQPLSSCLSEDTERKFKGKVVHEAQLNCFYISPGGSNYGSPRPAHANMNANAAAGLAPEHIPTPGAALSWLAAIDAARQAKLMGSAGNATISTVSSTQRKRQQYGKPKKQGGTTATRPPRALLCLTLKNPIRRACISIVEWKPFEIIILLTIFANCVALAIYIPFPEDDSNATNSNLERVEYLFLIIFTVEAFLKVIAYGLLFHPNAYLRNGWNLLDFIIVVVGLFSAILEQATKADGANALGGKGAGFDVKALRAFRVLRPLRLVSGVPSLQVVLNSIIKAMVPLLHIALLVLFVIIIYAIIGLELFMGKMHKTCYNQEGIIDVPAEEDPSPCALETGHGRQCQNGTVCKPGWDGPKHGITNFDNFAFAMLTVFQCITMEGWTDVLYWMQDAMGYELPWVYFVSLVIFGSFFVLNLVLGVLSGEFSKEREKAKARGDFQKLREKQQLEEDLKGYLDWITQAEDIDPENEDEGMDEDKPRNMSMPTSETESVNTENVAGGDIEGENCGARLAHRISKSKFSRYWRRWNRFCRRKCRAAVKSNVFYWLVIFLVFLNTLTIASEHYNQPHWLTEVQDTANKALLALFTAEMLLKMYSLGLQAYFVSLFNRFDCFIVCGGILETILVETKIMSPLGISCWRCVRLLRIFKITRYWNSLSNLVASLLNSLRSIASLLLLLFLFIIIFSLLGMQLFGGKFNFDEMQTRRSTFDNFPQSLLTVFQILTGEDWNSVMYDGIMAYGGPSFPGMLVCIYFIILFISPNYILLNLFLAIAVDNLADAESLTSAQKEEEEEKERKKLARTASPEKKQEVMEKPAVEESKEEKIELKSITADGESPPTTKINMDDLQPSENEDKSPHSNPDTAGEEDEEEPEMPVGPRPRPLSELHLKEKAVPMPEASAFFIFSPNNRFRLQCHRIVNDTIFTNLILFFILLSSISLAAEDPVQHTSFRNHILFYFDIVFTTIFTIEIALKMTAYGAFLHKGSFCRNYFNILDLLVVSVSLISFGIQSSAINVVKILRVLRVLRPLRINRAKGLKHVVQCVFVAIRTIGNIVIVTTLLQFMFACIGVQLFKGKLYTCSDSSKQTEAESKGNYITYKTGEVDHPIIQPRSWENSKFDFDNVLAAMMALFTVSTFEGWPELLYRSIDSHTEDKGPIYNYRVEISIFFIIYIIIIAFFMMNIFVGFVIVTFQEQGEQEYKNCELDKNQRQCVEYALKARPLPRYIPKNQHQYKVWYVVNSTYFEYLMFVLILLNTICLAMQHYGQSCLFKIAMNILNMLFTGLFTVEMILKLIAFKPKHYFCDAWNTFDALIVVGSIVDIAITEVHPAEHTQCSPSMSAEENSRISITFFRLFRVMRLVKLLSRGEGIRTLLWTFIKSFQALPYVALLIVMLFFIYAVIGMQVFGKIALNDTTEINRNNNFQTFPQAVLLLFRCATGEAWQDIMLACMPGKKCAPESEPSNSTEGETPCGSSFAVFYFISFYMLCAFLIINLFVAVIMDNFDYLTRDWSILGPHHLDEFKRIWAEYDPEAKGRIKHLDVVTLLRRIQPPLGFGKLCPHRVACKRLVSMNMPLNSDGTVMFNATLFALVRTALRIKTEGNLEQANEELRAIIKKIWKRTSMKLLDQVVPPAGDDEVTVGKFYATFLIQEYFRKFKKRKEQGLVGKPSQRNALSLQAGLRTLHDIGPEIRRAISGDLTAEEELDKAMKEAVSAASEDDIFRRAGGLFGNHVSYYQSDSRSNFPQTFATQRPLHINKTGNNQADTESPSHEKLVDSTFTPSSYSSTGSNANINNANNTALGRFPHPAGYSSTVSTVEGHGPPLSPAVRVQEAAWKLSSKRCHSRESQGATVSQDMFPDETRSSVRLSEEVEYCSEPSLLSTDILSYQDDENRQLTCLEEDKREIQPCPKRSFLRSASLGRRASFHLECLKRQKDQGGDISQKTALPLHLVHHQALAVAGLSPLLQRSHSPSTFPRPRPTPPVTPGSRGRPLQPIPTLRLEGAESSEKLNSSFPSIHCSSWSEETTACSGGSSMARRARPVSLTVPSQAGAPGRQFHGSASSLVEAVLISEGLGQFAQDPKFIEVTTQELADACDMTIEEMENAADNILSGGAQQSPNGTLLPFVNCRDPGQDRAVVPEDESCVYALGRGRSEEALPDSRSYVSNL

SMILES	IC50 [2] [nM]	EC50 [5] [nM]	Ki [10] [nM]	inhibition at 100 µM [11] [%]	Decrease [12] [%]	further results
CCC(C)NCc1ccc2n1-c1ccccc1SC2c1ccc(OC)cc1 (stereo unspecified)	12	–	–	–	–	Ki [1]: 4.4 nM
CCC(C)NCc1ccc2n1-c1ccccc1SC2c1ccc(OC)cc1OC (stereo unspecified)	15	600	–	–	–	Ki [3]: 640 nM; Decrease [4]: 67%; Decrease [6]: 85%; Inhibition [7]: 18%; Ki [1]: 5.5 nM; ED30 [8]: 420 nM
COc1ccc(C2(c3ccc(OC)cc3)Sc3ccccc3-n3c(CN(C)C)ccc32)cc1	2160	730	809	12	48	Decrease [9]: 78%
COc1ccc(C2Sc3ccccc3-n3cccc32)cc1 (stereo unspecified)	> 5000	–	–	–	–	–
COc1ccc(C2(c3ccc(OC)cc3)Sc3ccccc3-n3cccc32)cc1	> 5000	–	–	–	–	–
COc1ccc(C2Oc3ccccc3-n3c(CN(C)C)ccc32)cc1 (stereo unspecified)	4670	920	1750	24	–	Decrease [9]: 69%; Ki [13]: Not Active; Decrease [14]: 22%
COc1ccc([C@H]2Sc3ccccc3N3C(=O)CC[C@H]23)cc1	4.4	1200	2	32	39	Ki [3]: 35 nM; Decrease [9]: 60%
COc1ccc(C2(c3ccc(OC)cc3)Sc3ccc(C(F)(F)F)cc3-n3cccc32)cc1	> 5000	–	–	–	–	–
O=C1CC[C@@H]2[C@@H](c3ccccc3)Sc3ccccc3N12	0.78	230	0.29	37	20	IC50 [15]: 20000 nM; Decrease [16]: 66%
COc1ccc(C2Sc3ccccc3-n3c(CNc4ccc(F)cc4)ccc32)cc1 (stereo unspecified)	> 5000	–	–	–	–	–
COc1ccc(C2Sc3ccccc3-n3c(CNCCc4ccc(OC)c(OC)c4)ccc32)c(OC)c1 (stereo unspecified)	–	560	–	–	10	Decrease [6]: 83%; Inhibition [7]: 9%
CN(C)Cc1ccc2n1-c1cccc(Cl)c1SC2(c1ccccc1)c1ccccc1	82	–	31	–	–	Ki [3]: 26 nM
FC(F)(F)c1ccc2c(c1)-n1cccc1C(c1ccccc1)(c1ccccc1)S2	2060	–	772	–	–	–
CN(C)Cc1ccc2n1-c1ccccc1SC2(c1ccccc1)c1ccccc1	–	–	–	3.4	10	EC50 [17]: 890 nM; Decrease [16]: 56%
COc1ccc(C2Sc3ccccc3-n3c(CN(C)CCc4ccc(OC)c(OC)c4)ccc32)cc1 (stereo unspecified)	–	840	–	4	32	Ki [3]: 8.3 nM; Decrease [9]: 86%
CN(C)Cc1ccc2n1-c1cc(C(F)(F)F)ccc1SC2(c1ccccc1)c1ccccc1	107	–	40.1	–	–	–

SMILES	IC50 [2] [nM]	EC50 [5] [nM]	Ki [10] [nM]	inhibition at 100 µM [11] [%]	Decrease [12] [%]	further results
COc1ccc(C2Sc3ccccc3-n3c(CN4CCOCC4)ccc32)cc1 (stereo unspecified)	> 5000	–	–	–	–	–
Clc1ccc2c(c1)-n1cccc1C(c1ccccc1)(c1ccccc1)S2	4350	–	1630	–	–	–
c1ccc(C2(c3ccccc3)Sc3ccccc3-n3cccc32)cc1	465	–	178	–	–	–
CC(=O)OC1(c2ccccc2)Sc2ccccc2-n2cccc21 (stereo unspecified)	4700	–	1830	36	33	Decrease [6]: 86%; EC50 [18]: 380 nM
COc1ccc(C2Sc3ccccc3-n3c(CNCCc4ccc(OC)c(OC)c4)ccc32)cc1 (stereo unspecified)	–	450	–	–	14	Decrease [9]: 82%; Inhibition [7]: 16%
COc1ccc(C2Sc3ccccc3-n3c(CN(C)C)ccc32)c(OC)c1 (stereo unspecified)	–	150	–	–	–	Ki [3]: 160 nM; Decrease [4]: 20%; Decrease [19]: 68%; Inhibition [7]: 5%
CN(C)Cc1ccc2n1-c1ccccc1SC2c1ccccc1 (stereo unspecified)	–	1500	–	42	76	Decrease [9]: 79%; ED30 [20]: 510 nM
COc1ccc(C2Sc3ccccc3-n3c(CN(C)C)ccc32)cc1 (stereo unspecified)	–	810	–	–	–	Ki [3]: 53 nM; Decrease [4]: 30%; inhibition at 100 µM [21]: 10%; Decrease [16]: 75%
Clc1cccc2c1SC(c1ccccc1)(c1ccccc1)c1cccn1-2	320	–	120	–	–	–
COc1ccc(C2Sc3ccccc3-n3c(CN(C)CCc4ccc(OC)c(OC)c4)ccc32)c(OC)c1 (stereo unspecified)	1600	860	–	–	18	Decrease [6]: 62%; Inhibition [7]: 10%; Ki [1]: 740 nM
COc1ccc(C2(OC(C)=O)Sc3ccccc3-n3cccc32)cc1 (stereo unspecified)	30	–	11	11	70	EC50 [18]: 240 nM; ED30 [22]: 2300 nM; Decrease [16]: 71%
CC(=O)OC1(c2ccccc2)Sc2ccc(C(F)(F)F)cc2-n2cccc21 (stereo unspecified)	65	–	24	–	–	–
COc1ccc(CCN(C)Cc2ccc3n2-c2ccccc2SC3c2ccccc2)cc1OC (stereo unspecified)	198	–	–	–	–	Ki [1]: 74 nM
COc1ccc(C2Sc3ccccc3-n3c(CNc4ccc(F)cc4)ccc32)c(OC)c1 (stereo unspecified)	> 5000	–	–	–	–	–
COc1ccc([C@@H]2Sc3ccccc3N(CCN(C)C)C(=O)[C@@H]2OC(C)=O)cc1 [DILTIAZEM]	–	790	–	88	94	ED30 [8]: 70 nM; Decrease [16]: 78%
